Activity calls are given as the source filed them.
Key:
[1] = molecular target: Mu-type opioid receptor (Homo sapiens) (UniProt P35372); assay: Displacement of [3H]DAMGO from human recombinant Mu-type opioid receptor expressed in CHO cells at 10^-5 M; format: cell-based
How it was run: (§1)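 Radioligand binding screen run at a single test concentration of 10^-5 M. Each target used its stated receptor source (human recombinant CHO or HEK-293 cells, endogenous cell lines, or rat tissue membranes) with the listed radioligand.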

[2] = molecular target: D(1B) dopamine receptor (Homo sapiens) (UniProt P21918); assay: Displacement of [3H]SCH23390 from human recombinant Dopamine D5 receptor expressed in GH4 cells at 10^-5 M; format: cell-based
Chain of D(1B) dopamine receptor (Homo sapiens) (P21918 whole entry): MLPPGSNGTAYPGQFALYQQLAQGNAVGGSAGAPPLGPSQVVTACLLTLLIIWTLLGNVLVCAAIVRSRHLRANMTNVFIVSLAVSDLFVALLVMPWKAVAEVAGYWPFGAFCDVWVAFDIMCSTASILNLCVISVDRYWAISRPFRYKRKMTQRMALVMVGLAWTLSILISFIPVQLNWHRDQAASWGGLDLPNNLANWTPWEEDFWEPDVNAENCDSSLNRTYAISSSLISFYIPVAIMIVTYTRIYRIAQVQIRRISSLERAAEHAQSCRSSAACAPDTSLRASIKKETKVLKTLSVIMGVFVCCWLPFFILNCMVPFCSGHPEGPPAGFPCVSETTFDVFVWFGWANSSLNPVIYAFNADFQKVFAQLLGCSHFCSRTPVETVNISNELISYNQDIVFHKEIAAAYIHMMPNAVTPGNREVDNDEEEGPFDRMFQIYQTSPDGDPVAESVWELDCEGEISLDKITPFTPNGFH
How it was run: (§2)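 Radioligand displacement screen with the test agent at a single 10^-5 M concentration; receptor source and radioligand per target as tabulated (recombinant human cell lines or rat cerebral cortex/urinary bladder).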

[3] = molecular target: Sodium-dependent serotonin transporter (Homo sapiens) (UniProt P31645); assay: Displacement of [3H]imipramine from human recombinant 5-HT transporter expressed in CHO cells at 10^-5 M; format: cell-based; how it was run: as §2
Chain of Sodium-dependent serotonin transporter (Homo sapiens) (P31645 whole entry, looked up): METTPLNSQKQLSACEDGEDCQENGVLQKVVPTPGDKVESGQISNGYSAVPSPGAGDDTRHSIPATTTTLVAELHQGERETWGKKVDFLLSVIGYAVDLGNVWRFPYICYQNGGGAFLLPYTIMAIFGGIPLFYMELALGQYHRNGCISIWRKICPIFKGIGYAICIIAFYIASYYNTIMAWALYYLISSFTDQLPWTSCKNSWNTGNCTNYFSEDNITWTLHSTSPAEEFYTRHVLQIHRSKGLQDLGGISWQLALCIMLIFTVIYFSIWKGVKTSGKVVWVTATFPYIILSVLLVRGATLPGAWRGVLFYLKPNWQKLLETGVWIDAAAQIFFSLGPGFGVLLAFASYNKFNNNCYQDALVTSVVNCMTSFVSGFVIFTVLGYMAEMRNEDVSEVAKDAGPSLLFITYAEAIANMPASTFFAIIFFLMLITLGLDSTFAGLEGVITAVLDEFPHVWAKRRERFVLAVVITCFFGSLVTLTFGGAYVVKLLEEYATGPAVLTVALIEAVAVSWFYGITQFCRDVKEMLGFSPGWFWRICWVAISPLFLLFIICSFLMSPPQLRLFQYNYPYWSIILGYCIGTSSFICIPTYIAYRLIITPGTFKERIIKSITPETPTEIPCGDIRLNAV

[4] = test system: Rattus norvegicus; assay: Anticonvulsant activity in pilocarpine-induced status epilepticus Sprague-Dawley rat model at 30 mg/kg, ip after 0.5 hrs during post stage 3 seizure; format: functional, organism-based
How it was run: (§3)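 Rats given pilocarpine 50 mg/kg ip and observed to first convulsive seizure (Racine stage 3–5, time zero); test drug then given ip in 0.5% methylcellulose. Efficacy = halting further stage 3–5 convulsive seizures; scored protected/tested, time after first stage 3 seizure.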

[5] = molecular target: Kappa-type opioid receptor (Rattus norvegicus) (UniProt P34975); assay: Displacement of [3H]U 69593 from rat recombinant kappa-type opioid receptor expressed in CHO cells at 10^-5 M; format: cell-based; how it was run: as §2
[6] = molecular target: D(2) dopamine receptor (Homo sapiens) (UniProt P14416); assay: Displacement of [3H]methylspiperone from human recombinant Dopamine D2S receptor expressed in HEK293 cells at 10^-5 M; format: cell-based; how it was run: as §2
Chain of D(2) dopamine receptor (Homo sapiens) (P14416 whole entry): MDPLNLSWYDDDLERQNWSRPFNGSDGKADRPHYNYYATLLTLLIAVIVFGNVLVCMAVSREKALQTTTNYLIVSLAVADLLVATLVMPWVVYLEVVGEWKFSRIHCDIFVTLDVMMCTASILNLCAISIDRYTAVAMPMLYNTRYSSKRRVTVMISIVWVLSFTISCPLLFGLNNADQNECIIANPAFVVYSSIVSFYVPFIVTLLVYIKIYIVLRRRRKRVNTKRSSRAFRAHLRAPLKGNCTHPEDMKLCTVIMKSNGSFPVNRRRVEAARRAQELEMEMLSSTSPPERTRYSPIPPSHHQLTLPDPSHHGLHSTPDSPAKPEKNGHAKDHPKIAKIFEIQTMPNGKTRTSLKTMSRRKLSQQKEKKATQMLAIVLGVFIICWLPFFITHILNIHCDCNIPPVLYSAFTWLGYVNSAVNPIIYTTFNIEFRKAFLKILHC

[7] = test system: Mus musculus; assay: Anticonvulsant activity in mouse assessed as protection against maximal electric shock-induced seizures at 3 mg/kg, ip measured after 0.5 hrs; format: functional, organism-based
How it was run: (§4)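 Mice dosed ip with suspension in 0.5% methylcellulose; maximal electroshock applied at the listed time after dosing. Protection = abolition of hindlimb tonic extension component of seizure; reported as animals protected/animals tested.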

[8] = molecular target: Substance-P receptor (Homo sapiens) (UniProt P25103); assay: Displacement of [125I]BH-SP from NK1 receptor in human U373MG cells at 10^-5 M; format: cell-based; details: U-373MG ATCC; how it was run: as §1
[9] = test system: Rattus norvegicus; assay: Anticonvulsant activity in pilocarpine-induced status epilepticus Sprague-Dawley rat model at 30 mg/kg, ip after 4 hrs during post stage 3 seizure; format: functional, organism-based; how it was run: as §3
[10] = test system: U-937; assay: Displacement of [125I]TNF-alpha from TNF-alpha receptor in human U937 cells at 10^-5 M; format: cell-based; how it was run: as §1
[11] = molecular target: Endothelin-1 receptor (Homo sapiens) (UniProt P25101); assay: Displacement of [125I]Endothelin-1 from human recombinant Endothelin-1 receptor expressed in CHO cells at 10^-5 M; format: cell-based; how it was run: as §1
Chain of Endothelin-1 receptor (Homo sapiens) (P25101 whole entry): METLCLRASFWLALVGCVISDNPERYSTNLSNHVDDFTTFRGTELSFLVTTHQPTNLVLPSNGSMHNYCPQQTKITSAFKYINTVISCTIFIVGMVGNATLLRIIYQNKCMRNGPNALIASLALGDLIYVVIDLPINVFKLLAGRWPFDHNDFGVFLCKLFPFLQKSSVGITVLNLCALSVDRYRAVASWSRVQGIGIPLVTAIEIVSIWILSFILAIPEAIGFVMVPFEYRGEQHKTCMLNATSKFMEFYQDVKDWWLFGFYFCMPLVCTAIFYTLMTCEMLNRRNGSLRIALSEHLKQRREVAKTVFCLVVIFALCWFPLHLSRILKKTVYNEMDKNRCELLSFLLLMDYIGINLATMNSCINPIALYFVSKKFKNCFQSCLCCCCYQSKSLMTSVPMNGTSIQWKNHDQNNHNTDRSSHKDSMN

[12] = molecular target: Beta-2 adrenergic receptor (Homo sapiens) (UniProt P07550); assay: Displacement of [3H](-)CGP12177 from human recombinant Beta-2 adrenergic receptor expressed in CHO cells at 10^-5 M; format: cell-based; how it was run: as §1
Chain of Beta-2 adrenergic receptor (Homo sapiens) (P07550 whole entry, looked up): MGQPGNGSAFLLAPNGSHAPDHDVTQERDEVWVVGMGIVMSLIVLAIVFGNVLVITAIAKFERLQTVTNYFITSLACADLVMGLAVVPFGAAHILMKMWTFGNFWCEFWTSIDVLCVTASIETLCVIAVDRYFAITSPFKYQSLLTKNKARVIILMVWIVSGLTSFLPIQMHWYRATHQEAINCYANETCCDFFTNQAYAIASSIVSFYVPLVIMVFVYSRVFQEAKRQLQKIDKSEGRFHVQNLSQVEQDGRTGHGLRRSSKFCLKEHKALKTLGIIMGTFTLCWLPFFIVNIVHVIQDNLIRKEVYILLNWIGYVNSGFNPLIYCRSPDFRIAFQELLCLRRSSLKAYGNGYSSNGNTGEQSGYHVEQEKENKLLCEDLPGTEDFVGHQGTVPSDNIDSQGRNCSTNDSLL

[13] = molecular target: Adrenergic receptor alpha-1 (Rattus norvegicus) (UniProt P15823+P23944+P43140); assay: Displacement of [3H]prazosin from rat cerebral cortex Alpha-1 adrenergic receptor at 10^-5 M; format: tissue-based; how it was run: as §2
[14] = molecular target: Histamine H2 receptor (Homo sapiens) (UniProt P25021); assay: Displacement of [125I]APT from human recombinant histamine H2 receptor expressed in CHO cells at 10^-5 M; format: cell-based; how it was run: as §1
Chain of Histamine H2 receptor (Homo sapiens) (P25021 whole entry): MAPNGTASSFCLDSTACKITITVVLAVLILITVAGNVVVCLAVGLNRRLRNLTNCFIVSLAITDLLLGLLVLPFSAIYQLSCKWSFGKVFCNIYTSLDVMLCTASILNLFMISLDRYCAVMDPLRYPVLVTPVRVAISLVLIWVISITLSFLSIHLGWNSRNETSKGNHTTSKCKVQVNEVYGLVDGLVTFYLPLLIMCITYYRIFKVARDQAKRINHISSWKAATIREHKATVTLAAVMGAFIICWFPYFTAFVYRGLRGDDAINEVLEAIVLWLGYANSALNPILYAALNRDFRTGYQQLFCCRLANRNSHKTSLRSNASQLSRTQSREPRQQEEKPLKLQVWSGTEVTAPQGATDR

[15] = molecular target: 5-hydroxytryptamine receptor 1B (Rattus norvegicus) (UniProt P28564); assay: Displacement of [125I]CYP from rat cerebral cortex 5-HT1B receptor at 10^-5 M in the presence of isoproternol; format: tissue-based; how it was run: as §1
Chain of 5-hydroxytryptamine receptor 1B (Rattus norvegicus) (P28564 whole entry): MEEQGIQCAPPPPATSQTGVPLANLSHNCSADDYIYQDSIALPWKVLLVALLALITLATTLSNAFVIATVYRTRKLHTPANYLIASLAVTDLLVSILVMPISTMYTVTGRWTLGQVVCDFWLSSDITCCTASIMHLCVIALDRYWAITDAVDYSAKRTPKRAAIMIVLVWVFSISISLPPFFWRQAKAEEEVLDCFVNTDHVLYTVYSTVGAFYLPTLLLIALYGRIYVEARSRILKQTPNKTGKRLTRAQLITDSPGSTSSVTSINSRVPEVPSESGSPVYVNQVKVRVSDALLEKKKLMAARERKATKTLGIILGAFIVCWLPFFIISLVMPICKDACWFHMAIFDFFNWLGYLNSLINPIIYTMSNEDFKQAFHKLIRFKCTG

[16] = test system: Mus musculus; assay: Anticonvulsant activity in mouse assessed as protection against maximal electric shock-induced seizures at 30 mg/kg, ip measured after 4 hrs; format: functional, organism-based; how it was run: as §4
[17] = molecular target: Sodium-dependent dopamine transporter (Homo sapiens) (UniProt Q01959); assay: Displacement of [3H]BTCP from human recombinant dopamine transporter expressed in CHO cells at 10^-5 M; format: cell-based; how it was run: as §1
[18] = molecular target: Muscarinic acetylcholine receptor M5 (Homo sapiens) (UniProt P08912); assay: Displacement of [3H]4-DAMP from human recombinant muscarinic M5 receptor expressed in CHO cells at 10^-5 M; format: cell-based; how it was run: as §1
[19] = molecular target: 5-hydroxytryptamine receptor 3A (Homo sapiens) (UniProt P46098); assay: Displacement of [3H]BRL43694 from human recombinant 5-HT3 receptor expressed in CHO cells at 10^-5 M; format: cell-based; how it was run: as §1
[20] = molecular target: C-X-C chemokine receptor type 2 (Homo sapiens) (UniProt P25025); assay: Displacement of [125I]IL-8 from human recombinant CXCR2 receptor expressed in HEK293 cells at 10^-5 M; format: cell-based; how it was run: as §1
Chain of C-X-C chemokine receptor type 2 (Homo sapiens) (P25025 whole entry): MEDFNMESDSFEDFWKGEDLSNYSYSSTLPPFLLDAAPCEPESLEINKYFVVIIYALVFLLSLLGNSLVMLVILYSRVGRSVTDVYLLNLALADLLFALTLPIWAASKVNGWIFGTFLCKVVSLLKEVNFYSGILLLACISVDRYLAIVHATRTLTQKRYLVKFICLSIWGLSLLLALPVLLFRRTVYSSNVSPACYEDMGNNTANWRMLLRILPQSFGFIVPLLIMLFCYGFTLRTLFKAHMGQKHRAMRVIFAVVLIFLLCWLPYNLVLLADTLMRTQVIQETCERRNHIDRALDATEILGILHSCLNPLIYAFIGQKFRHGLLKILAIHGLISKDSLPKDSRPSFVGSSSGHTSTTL

[21] = molecular target: Histamine H1 receptor (Homo sapiens) (UniProt P35367); assay: Displacement of [3H]pyrilamine from human recombinant histamine H1 receptor expressed in HEK293 cells at 10^-5 M; format: cell-based; how it was run: as §2
Chain of Histamine H1 receptor (Homo sapiens) (P35367 whole entry): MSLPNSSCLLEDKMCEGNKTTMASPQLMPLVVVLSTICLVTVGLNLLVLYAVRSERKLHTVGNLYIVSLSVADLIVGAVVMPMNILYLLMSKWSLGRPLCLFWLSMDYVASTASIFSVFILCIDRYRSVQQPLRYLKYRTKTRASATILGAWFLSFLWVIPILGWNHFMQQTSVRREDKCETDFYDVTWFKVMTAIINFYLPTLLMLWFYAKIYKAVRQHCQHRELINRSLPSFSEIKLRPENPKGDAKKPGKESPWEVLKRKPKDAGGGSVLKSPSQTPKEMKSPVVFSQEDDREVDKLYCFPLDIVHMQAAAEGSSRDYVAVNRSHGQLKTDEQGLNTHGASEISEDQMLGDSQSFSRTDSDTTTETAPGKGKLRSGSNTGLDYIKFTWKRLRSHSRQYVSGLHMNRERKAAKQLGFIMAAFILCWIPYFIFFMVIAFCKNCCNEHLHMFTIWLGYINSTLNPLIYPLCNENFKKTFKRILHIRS

[22] = molecular target: 5-hydroxytryptamine receptor 7 (Homo sapiens) (UniProt P34969); assay: Displacement of [3H]LSD from human recombinant 5-HT7 receptor expressed in CHO cells at 10^-5 M; format: cell-based; how it was run: as §1
[23] = molecular target: Sodium-dependent noradrenaline transporter (Homo sapiens) (UniProt P23975); assay: Displacement of [3H]nisoxentine from human recombinant norepinephrine transporter expressed in CHO cells at 10^-5 M; format: cell-based; how it was run: as §2
Chain of Sodium-dependent noradrenaline transporter (Homo sapiens) (P23975 whole entry): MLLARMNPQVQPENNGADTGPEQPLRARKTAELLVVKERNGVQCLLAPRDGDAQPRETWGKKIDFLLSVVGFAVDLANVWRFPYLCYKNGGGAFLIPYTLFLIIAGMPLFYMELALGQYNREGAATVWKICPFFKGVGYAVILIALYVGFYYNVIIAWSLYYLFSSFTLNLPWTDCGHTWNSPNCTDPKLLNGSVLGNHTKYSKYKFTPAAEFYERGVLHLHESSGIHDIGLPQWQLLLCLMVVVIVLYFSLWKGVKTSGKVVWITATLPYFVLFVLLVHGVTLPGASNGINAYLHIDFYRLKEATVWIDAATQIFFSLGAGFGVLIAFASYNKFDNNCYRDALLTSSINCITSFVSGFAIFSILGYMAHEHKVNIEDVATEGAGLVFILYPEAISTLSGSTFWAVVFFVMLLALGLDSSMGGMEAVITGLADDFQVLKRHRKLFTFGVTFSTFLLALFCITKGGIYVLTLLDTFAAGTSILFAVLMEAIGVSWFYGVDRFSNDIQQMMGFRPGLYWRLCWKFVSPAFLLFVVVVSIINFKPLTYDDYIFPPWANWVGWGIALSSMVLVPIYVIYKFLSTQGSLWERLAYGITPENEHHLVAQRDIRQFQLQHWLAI

[24] = molecular target: Prostaglandin E2 receptor EP4 subtype (Homo sapiens) (UniProt P35408); assay: Displacement of [3H]PGE2 from human recombinant prostanoid EP4 receptor expressed in HEK293 cells at 10^-5 M; format: cell-based; how it was run: as §1
[25] = organism: Rattus norvegicus; assay: Displacement of [125I][Tyr4]bombesin from rat cerebral cortex Bombesin receptor at 10^-5 M; format: tissue-based; how it was run: as §1
[26] = test system: Rattus norvegicus; assay: Anticonvulsant activity in pilocarpine-induced status epilepticus Sprague-Dawley rat model at 30 mg/kg, ip after 1 hr during post stage 3 seizure; format: functional, organism-based; how it was run: as §3
[27] = test system: Mus musculus; assay: Anticonvulsant activity in mouse assessed as protection against subcutaneous pentylenetetrazol-induced seizures at 30 mg/kg, ip measured after 4 hrs; format: functional, organism-based
How it was run: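 Mice dosed ip as 0.5% methylcellulose suspension; pentylenetetrazole 85 mg/kg in 0.9% NaCl injected subcutaneously into posterior midline, animals watched at least 30 min. Protection = no threshold seizure (single clonic spasm episode lasting ≥5 s); scored protected/tested.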

[28] = molecular target: Adrenergic receptor alpha-2 (Rattus norvegicus) (UniProt P22086+P19328+P22909); assay: Displacement of [3H]RX 821002 from rat cerebral cortex Alpha-2 adrenergic receptor at 10^-5 M; format: tissue-based; how it was run: as §1
[29] = molecular target: Nociceptin receptor (Homo sapiens) (UniProt P41146); assay: Displacement of [3H]nociceptin from human recombinant Nociceptin receptor expressed in HEK293 cells at 10^-5 M; format: cell-based; how it was run: as §2
Chain of Nociceptin receptor (Homo sapiens) (P41146 whole entry): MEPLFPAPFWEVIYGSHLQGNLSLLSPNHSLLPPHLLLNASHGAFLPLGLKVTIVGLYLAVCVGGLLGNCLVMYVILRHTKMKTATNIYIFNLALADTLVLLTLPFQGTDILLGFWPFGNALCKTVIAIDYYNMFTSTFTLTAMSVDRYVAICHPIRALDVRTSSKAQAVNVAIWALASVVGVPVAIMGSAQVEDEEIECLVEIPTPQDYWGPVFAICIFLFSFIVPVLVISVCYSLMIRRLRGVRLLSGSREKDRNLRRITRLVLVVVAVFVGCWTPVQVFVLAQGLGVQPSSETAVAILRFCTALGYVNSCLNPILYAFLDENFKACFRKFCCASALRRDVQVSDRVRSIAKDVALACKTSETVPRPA

[30] = test system: Jurkat; assay: Displacement of [3H]DTG from sigma receptor in human jurkat cells at 10^-5 M; format: cell-based; how it was run: as §1
[31] = organism: Rattus norvegicus; assay: Displacement of [3H]GABA from rat cerebral cortex GABA receptor at 10^-5 M; format: tissue-based; how it was run: as §1
[32] = molecular target: D(4) dopamine receptor (Homo sapiens) (UniProt P21917); assay: Displacement of [3H]methylspiperone from human recombinant Dopamine D4.4 receptor expressed in CHO cells at 10^-5 M; format: cell-based; how it was run: as §2

SMILES	inhibition [1]	inhibition [2]	inhibition [3]	Activity [4]	inhibition [5]	inhibition [6]	Activity [7]	inhibition [8]	Activity [9]	inhibition [10]	inhibition [11]	inhibition [12]	inhibition [13]	inhibition [14]	inhibition [15]	Activity [16]	inhibition [17]	inhibition [18]	inhibition [19]	inhibition [20]	further results
Cc1cccc(C)c1OCCOCCN[C@H](C)CO	23.6%	10.1%	96.5%	inactive	29.3%	12%	inactive	17.3%	inactive	5.1%	-3.4%	2%	32.3%	0.6%	-1.8%	inactive	24.5%	8.6%	29.4%	2.9%	inhibition [21]: 22.7%; inhibition [22]: 24.5%; inhibition [23]: 52.6%; inhibition [24]: 14.9%; inhibition [25]: -1.4%; Activity [26]: inactive; Activity [27]: inactive; inhibition [28]: 42.8%; inhibition [29]: 1.5%; inhibition [30]: 92.9%; inhibition [31]: 0.8%; inhibition [32]: 40.9%
Cc1cccc(C)c1OCCOCCN[C@@H](C)CO	40.2%	5.2%	91.4%	inactive	54%	14.7%	inactive	51.7%	inactive	4.6%	-4.4%	5.7%	28.3%	17.1%	16.5%	inactive	16.2%	5.7%	12.3%	2.7%	inhibition [21]: 14.1%; inhibition [22]: 24.6%; inhibition [23]: 34.5%; inhibition [24]: 3%; inhibition [25]: -5.4%; Activity [26]: inactive; Activity [27]: inactive; inhibition [28]: 35.5%; inhibition [29]: 0.2%; inhibition [30]: 95.6%; inhibition [31]: 17.7%; inhibition [32]: 35.8%
